Screens: PubChem, Johns Hopkins Ion Channel Center
In the library only some 2.3% were active in any assay of this set; here they are far more common.
TRPC6 activator – activates the mouse TRPC6 cation channel | Q61143 | HEK293-TRPC6 membrane potential dye fluorescence; active compounds read high | B-score at 10 µM | hit rate 0.13% among 310,000;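 active = B-score of the integrated fluorescence ratio above library mean plus 3 SD, and starting fluorescence ratio within library mean plus 5 SD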;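 note: higher score means more depolarization so channel activation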
TRPC6 inh – inhibitors of mouse TRPC6 channel | Q61143 | hit rate 1.1% among 310,000 | HEK293-TRPC6, membrane potential dye, ACh-evoked depolarization; active compounds read low | B-score at 10 µM;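 active = B-score under library mean minus 3 SD, initial fluorescence not abnormally high, positive integrated signal ratio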;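 note: B-score derived from integrated fluorescence ratio over the kinetic read; more negative B-score means stronger inhibition of depolarization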
TRPC4 block – inhibitors of mouse TRPC4 channel. Q9QUQ5. HEK293 TRPC4beta/mu-opioid, DAMGO-evoked Fluo4 calcium flux; active compounds read low. B-score at 10 µM. hit rate 0.39% among 300,000. AID 2247;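 active = B-score over 3 SD under the library average, no early fluorescence shift, positive overall ratio signal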
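test system = HEK293 cells with stable TRPC4beta plus mu-opioid receptor expression | detection = Fluo4 Ca2+ flux fluorescence | read-out = integrated fluorescence ratio relative to baseline, converted to per-well B score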
TRPC4 act – activators of mouse TRPC4 channel; Q9QUQ5; HEK293 TRPC4beta/mu-opioid, Fluo4 calcium fluorescence; active compounds read high; B-score at 10 µM; hit rate 0.49% among 310,000;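 active = B-score above 5 SD of library B-scores, and initial fluorescence ratio not above library mean plus 5 SD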;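 note: positive B-score marks a calcium rise read as TRPC4 activation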
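Material: TRPC4beta and mu-opioid receptor HEK293 stable cells | Incubation: 45 min room-temperature Fluo4 loading, 110 s read | Detection: Kinetic Fluo4 calcium fluorescence | Measure: Integrated baseline-normalised fluorescence ratio, converted to per-well B score | Benchmarks: Low control buffer alone, high control maximal DAMGO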
TRPC4 PAM – TRPC4 (mouse) allosteric potentiation; B-score at 10 µM; hit rate 0.42% among 310,000; HEK293 TRPC4beta/mu-opioid, DAMGO EC20, Fluo-4 Ca2+ flux; active compounds read high;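 active = B-score of calcium response area above 5 SD of library B-scores, with initial fluorescence ratio within 5 SD of library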;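 note: B-score of integrated fluorescence ratio over time as area under calcium response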
Starred values were filed as active, the others as inactive; i = inactive.

SMILES	TRPC6 activator	TRPC6 inh	TRPC4 block	TRPC4 act	TRPC4 PAM
CCCOc1ccc(NC(=O)CC2C(=O)N(CC)C(=S)N2CCCN2CCN(Cc3ccccc3)CC2)cc1 (stereo not given)	i	i	i	i	10*
CCC(=O)N/C(N)=N/c1nc(C)c2cc(OC)ccc2n1	i	i	-7*	i	i
Cc1ccc(NS(=O)(=O)c2ccc(C(=O)N3CC(C)CC(C)C3)cc2)cc1 (stereo not given)	i	i	i	104*	i
Cc1cccc(NC(=S)NCC(c2cccnc2)N(C)C)c1 (stereo not given)	i	i	i	103*	i
COCCCNc1nc2c(c(=O)n(Cc3ccc(OC)cc3)c(=O)n2C)n1C	i	i	i	i	i
CN(CCc1ccccn1)C1CC(=O)N(c2ccc(Cl)cc2)C1=O (stereo not given)	i	i	i	148*	i
COc1ccc(-c2cc(-c3ccccc3)nc(NN)n2)cc1OC	i	i	i	i	i
COC(=O)c1ccc(C)c(-n2c(=O)n(Cc3ccccc3)c(=O)c3[nH]cnc32)c1	i	i	i	i	i
COc1ccccc1NC(=O)CSc1nnc(-c2ccoc2C)n1C	i	i	i	i	i
CN(C(=O)c1ccc(OC2CCN(CCc3ccccc3)CC2)cc1)C1CCCCC1	i	i	-6*	i	i
Cc1ccc(C)c(NC(=S)N(C)CCc2ccccn2)c1	i	i	i	74*	i
CCCS(=O)(=O)c1c(S(=O)(=O)CCC)c2ccc(C(N)=O)cn2c1C(=O)c1ccc(OC)cc1	i	i	i	i	20*
CCN(CC)C(=O)c1sc2nc(-c3ccccn3)[nH]c(=O)c2c1C	i	i	i	68*	i
Cc1nc(Cl)c(C(=O)NCc2ccccc2)c(C)c1Cl	i	i	i	i	i
COc1ccc(CCNCC(O)COc2cccc(Br)c2)cc1OC (stereo not given)	i	i	i	i	i
CCC(Cc1ccccc1)NC(=O)CCc1ccccc1 (stereo not given)	i	i	i	i	i
COC(=O)C(NC(=O)c1ccccc1C(=O)O)c1ccc2ccccc2c1 (stereo not given)	i	i	i	i	i
CCOC(=O)CN1N=C(/C=C/c2ccc(C(C)C)cc2)CCC1=O	i	i	i	i	11*
Cc1cc(NCCCN(C)C)n2c(nc3ccccc32)c1C#N	i	i	i	i	i
COC(=O)c1ccc(N2CCN(C)CC2)c(NC(=O)COc2ccccc2)c1	i	i	i	120*	i
COC(=O)c1ccc(CN2C(=O)C(C)N(C(=O)c3c(F)cccc3F)c3ccccc32)cc1 (stereo not given)	i	i	i	i	i
COC(=O)c1ccc(NC(=O)CCN2CCN(Cc3ccccc3)CC2)cc1	i	i	i	i	27*
NS(=O)(=O)c1ccc(CCNC(=O)COC(=O)CCSc2ccc(Cl)cc2)cc1	i	i	i	i	i
Cn1c(=O)n(C)c2cc(/C=N/N=C3/NC(=O)C(CC(=O)O)S3)ccc21 (stereo not given)	i	i	i	i	i
CCn1c2ccccc2c2nnc(NN)nc21	i	i	i	45*	15*
SMILES	TRPC6 activator	TRPC6 inh	TRPC4 block	TRPC4 act	TRPC4 PAM
Cc1ccccc1Nc1c(-c2cccnc2)nc2ccc(Br)cn12	i	i	i	i	i
CC(=O)N1CCN(c2ccccc2NC(=O)c2cccs2)CC1	i	i	-6*	i	i
NC(=O)c1nsc(C(=O)N(Cc2ccc(F)cc2)C(C(=O)NC2CCCC2)c2ccco2)c1N (stereo not given)	i	i	-7*	i	i
C=CCNC(=O)N1CCCC(C(=O)c2cccc(OC(C)C)c2)C1 (stereo not given)	i	i	i	i	i
Cc1nc(N2CCN(C(=O)c3cccs3)CC2)c2c3c(sc2n1)CCCC3	i	i	i	i	i
CCCCCSc1nnc2c(n1)OC(c1cccn1C)N(C(C)=O)c1ccccc1-2 (stereo not given)	i	i	i	193*	i
Cc1ccc(-n2nc(C)cc2Nc2ncc(Cl)cc2Cl)cc1	i	i	i	i	i
Cc1cccc(OCCCn2c(CO)nc3ccccc32)c1	i	i	i	i	i
Cc1[nH]c2ccc(Br)cc2c(=O)c1CN1CCOCC1	i	i	i	i	12*
CC1(C)Cc2c(C#N)c(NCc3ccco3)nc(-c3ccco3)c2CO1	i	i	i	i	i
CCOc1ccc(NS(=O)(=O)c2ccc(C(=O)NCc3ccccn3)cc2)cc1	i	i	i	44*	i
O=C(Nc1nccs1)c1ccc(COc2c(F)c(F)cc(F)c2F)cc1	i	i	i	i	i
CS(=O)(=O)c1ccc(NC(=O)c2cccc(S(=O)(=O)N3CCN(Cc4ccccc4)CC3)c2)cc1	i	i	i	i	i
CCCCCCc1cc2cc(-c3nnc(-c4cc(OC)c(OC)c(OC)c4)o3)c(=O)oc2cc1O	i	i	i	i	40*
CCOC(=O)Cc1ccc(NCc2ccc(Cl)cc2)cc1	i	i	i	i	i
Clc1cc(Cl)cc(C2=NC(Cc3ccccc3)CO2)c1 (stereo not given)	i	i	i	132*	i
O=C(Nc1ccc(Cl)c([N+](=O)[O-])c1)C(NCCCO)c1ccccc1 (stereo not given)	i	i	i	i	i
CCOC(=O)CC(NS(=O)(=O)c1ccc(OC)c(C)c1)c1cccc([N+](=O)[O-])c1 (stereo not given)	i	i	-6*	i	i
COC(=O)[C@H](Cc1ccccc1)NC(=O)c1ccc2ccccc2n1	i	i	i	i	16*
COc1ccccc1/C=N/N(C(C)=O)c1nc(-c2ccc(F)cc2)cs1	i	i	i	i	i
Cc1ncsc1CCC(=O)N1CCCC(C(=O)c2ccc3c(c2)OCO3)C1 (stereo not given)	i	i	i	i	i
COc1cccc(/C=C/C(=O)NNC(=O)CCN2CCN(Cc3ccccc3)CC2)c1	i	i	i	48*	12*
Cc1ccccc1CN1N=C(/C=C/c2ccccc2)CCC1=O	i	i	i	i	14*
O=C(NCc1ccco1)c1sc(=S)n2c1[nH]c(=O)c1ccccc12	i	i	i	114*	i
COC(=O)Nc1ccc(S(=O)(=O)N2CCCC(C(=O)NC3CCS(=O)(=O)C3)C2)cc1 (stereo not given)	i	i	i	i	i
Cc1ccc(S(=O)(=O)N(CC(=O)N2CCOCC2)c2ccc(C(C)C)cc2)cc1	i	i	i	i	i
